From the RNAGym collection of RNA variant scans (doi:10.1002/anie.201605470)

B1: Osa-1-4 twister ribozyme (parent)
chain: CCGCCUAACACUGCCAAUGCCGGUCCCAAGCCCGGAUAAAAGUGGAGGGGGCGG

Variants of: B1
Assay: self-cleavage, relative activity (ratio to wild type); higher = more cleavage; co-transcriptional
Summary of the method: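 A DNA template encoding a 54-nucleotide twister ribozyme from Oryza sativa was made so that each of the 48 positions downstream of the cleavage site carried 97 % wild-type base and 1 % of each other base. Transcription in vitro ran for 2 h at 37 °C, during which the ribozyme could cleave itself. Reverse transcription used a template-switching oligonucleotide, and the products were PCR-amplified and deep-sequenced. Each read was scored as cleaved or uncleaved by whether upstream sequence was present, and relative activity is the fraction cleaved normalised to wild type.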

First: G34C G54C
Second: G34C G54U
The self-cleavage of the first is lower: 0.16 for the first, 0.25 for the second.

Compared with G34C G54A, G34A U43A is higher in self-cleavage: 0.15 for the first, 0.22 for the second.

Compared with G34A U43G, G34A U43C is higher in self-cleavage: 0.1 for the first, 0.19 for the second.

First: G35U G45U
Second: G35U G45A
The self-cleavage of the first is lower: 0.09 for the first, 0.19 for the second.

Compared with G35U G45C, G35A G47U is higher in self-cleavage: 0.06 for the first, 0.18 for the second.

First: G35A G47C
Second: G35A G47A
The self-cleavage of the first is lower: 0.11 for the first, 0.27 for the second.

Going from A36C A38U to A36C A38C, the self-cleavage rises from 0.79 to 0.81.

Going from A36C A38G to G34A G50U, the self-cleavage rises from 0.54 to 0.83.

Going from G34A G50C to G34A G50A, the self-cleavage falls from 0.6 to 0.29.

G34A G54C and G34A G54U are the same in self-cleavage: 0.7 for the first, 0.7 for the second.

First: G34A G54A
Second: G35A G54U
The self-cleavage of the first is lower: 0.64 for the first, 0.81 for the second.

G35A G54C and G35A G54A are the same in self-cleavage: 0.85 for the first, 0.85 for the second.

Compared with G35U U37G, G35U U37A is higher in self-cleavage: 0.89 for the first, 0.92 for the second.

Going from G35U U37C to G35A U12A, the self-cleavage falls from 0.94 to 0.61.

Going from G35A U12C to G35A U12G, the self-cleavage falls from 0.48 to 0.06.

Going from G34C G44U to G34C G44C, the self-cleavage falls from 0.16 to 0.14.

First: G34C G44A
Second: G34U G51A
The self-cleavage of the first is higher: 0.2 for the first, 0.1 for the second.

Compared with G34U G51U, G34U G51C is lower in self-cleavage: 0.06 for the first, 0.05 for the second.

First: G34C U18G
Second: G34C U18C
The self-cleavage of the first is lower: 0.15 for the first, 0.36 for the second.

Compared with G34C U18A, G34C G50U is lower in self-cleavage: 0.43 for the first, 0.41 for the second.

Compared with G34C G50C, G34C G50A is higher in self-cleavage: 0.19 for the first, 0.23 for the second.

First: G35A G53C
Second: G35A G53U
The self-cleavage of the first is lower: 0.08 for the first, 0.22 for the second.

First: G35A G53A
Second: G34U U24G
The self-cleavage of the first is higher: 0.68 for the first, 0.03 for the second.

Going from G34U U24A to G34U U24C, the self-cleavage falls from 0.15 to 0.07.

Compared with A36C A41U, A36C A41G is lower in self-cleavage: 0.91 for the first, 0.13 for the second.

Compared with A36C A41C, G35U G54U is higher in self-cleavage: 0.6 for the first, 0.8 for the second.

Going from G35U G54C to G35U G54A, the self-cleavage rises from 0.77 to 0.8.

Going from G35C G53A to G35C G53U, the self-cleavage falls from 0.12 to 0.09.

Compared with G35C G53C, G34U G42A is higher in self-cleavage: 0.06 for the first, 0.13 for the second.

Compared with G34U G42U, G34U G42C is higher in self-cleavage: 0.07 for the first, 0.08 for the second.

Going from A36C to G34U G45U, the self-cleavage falls from 0.86 to 0.08.

Going from G34U G45C to G34U G45A, the self-cleavage rises from 0.05 to 0.09.

Compared with A36C C11G, A36C C11U is higher in self-cleavage: 0.08 for the first, 0.26 for the second.

First: A36C C11A
Second: G35C G44A
The self-cleavage of the first is lower: 0.11 for the first, 0.25 for the second.

First: G35C G44U
Second: G35C G44C
The self-cleavage of the first is lower: 0.26 for the first, 0.45 for the second.

G35C G42U and G35C G42C are the same in self-cleavage: 0.07 for the first, 0.07 for the second.

Compared with G35C G42A, G34C G45A is lower in self-cleavage: 0.08 for the first, 0.05 for the second.

G34C G45C and G34C G45U are the same in self-cleavage: 0.06 for the first, 0.06 for the second.

Compared with G34A U18C, G34A U18A is higher in self-cleavage: 0.43 for the first, 0.73 for the second.

Compared with G34A U18G, G35U G42C is lower in self-cleavage: 0.71 for the first, 0.11 for the second.

Compared with G35U G42A, G35U G42U is lower in self-cleavage: 0.35 for the first, 0.08 for the second.

First: G34U G50C
Second: G34U G50U
The self-cleavage of the first is lower: 0.39 for the first, 0.73 for the second.

First: G34U G50A
Second: A36C C9A
The self-cleavage of the first is higher: 0.26 for the first, 0.08 for the second.

Compared with A36C C9G, A36C C9U is higher in self-cleavage: 0.11 for the first, 0.21 for the second.

First: G35A G42U
Second: G35A G42C
The self-cleavage of the first is lower: 0.08 for the first, 0.17 for the second.

Going from G35A G42A to G34C G42A, the self-cleavage falls from 0.44 to 0.09.

Going from G34C G42U to G34C G42C, the self-cleavage rises from 0.04 to 0.09.

First: A36C C32A
Second: A36C C32U
The self-cleavage of the first is lower: 0.06 for the first, 0.07 for the second.

Going from A36C C32G to G34U U43C, the self-cleavage rises from 0.06 to 0.15.

Compared with G34U U43A, G34U U43G is lower in self-cleavage: 0.11 for the first, 0.07 for the second.

First: G34C U43G
Second: G34C U43C
The self-cleavage of the first is lower: 0.07 for the first, 0.1 for the second.

Going from G34C U43A to A36C A46C, the self-cleavage falls from 0.09 to 0.07.

First: A36C A46U
Second: A36C A46G
The self-cleavage of the first is lower: 0.05 for the first, 0.06 for the second.

Compared with G35C G54A, G35C G54C is lower in self-cleavage: 0.2 for the first, 0.13 for the second.

Going from G35C G54U to G34C G53A, the self-cleavage falls from 0.36 to 0.09.

First: G34C G53C
Second: G34C G53U
The self-cleavage of the first is higher: 0.09 for the first, 0.07 for the second.

Compared with G35C U43G, G35C U43A is higher in self-cleavage: 0.1 for the first, 0.14 for the second.

Compared with G35C U43C, G34A G47U is higher in self-cleavage: 0.09 for the first, 0.1 for the second.

Compared with G34A G47A, G34A G47C is lower in self-cleavage: 0.13 for the first, 0.08 for the second.

First: G34C U24C
Second: G34C U24A
The self-cleavage of the first is lower: 0.06 for the first, 0.07 for the second.

First: G34C U24G
Second: G34C G35U
The self-cleavage of the first is lower: 0.02 for the first, 0.28 for the second.

Going from G34C G35C to G34C G35A, the self-cleavage rises from 0.11 to 0.39.

First: G35A U18C
Second: G35A U18G
The self-cleavage of the first is lower: 0.52 for the first, 0.79 for the second.

First: G35A U18A
Second: G35U U18C
The self-cleavage of the first is higher: 0.79 for the first, 0.5 for the second.

Going from G35U U18G to G35U U18A, the self-cleavage rises from 0.77 to 0.8.

First: G35A G48U
Second: G35A G48A
The self-cleavage of the first is lower: 0.09 for the first, 0.12 for the second.

Going from G35A G48C to G34U G49C, the self-cleavage falls from 0.1 to 0.06.

G34U G49A and G34U G49U are the same in self-cleavage: 0.11 for the first, 0.11 for the second.

G34A G48A and G34A G48C are the same in self-cleavage: 0.08 for the first, 0.08 for the second.

First: G34A G48U
Second: G34U G54C
The self-cleavage of the first is lower: 0.06 for the first, 0.57 for the second.

Going from G34U G54A to G34U G54U, the self-cleavage rises from 0.39 to 0.49.

Compared with G35U G48C, G35U G48A is higher in self-cleavage: 0.07 for the first, 0.09 for the second.

Going from G35U G48U to G34C G47U, the self-cleavage falls from 0.08 to 0.06.

First: G34C G47C
Second: G34C G47A
The self-cleavage of the first is lower: 0.05 for the first, 0.07 for the second.

Compared with A36C C20A, A36C C20G is lower in self-cleavage: 0.81 for the first, 0.09 for the second.

First: A36C C20U
Second: G35C U12G
The self-cleavage of the first is higher: 0.88 for the first, 0.07 for the second.

Going from G35C U12C to G35C U12A, the self-cleavage falls from 0.09 to 0.08.

First: G34A G45A
Second: G34A G45U
The self-cleavage of the first is higher: 0.15 for the first, 0.09 for the second.

Compared with G34A G45C, G34A G44U is higher in self-cleavage: 0.06 for the first, 0.58 for the second.

Going from G35A U24G to G35A U24C, the self-cleavage rises from 0.03 to 0.08.

First: G35A U24A
Second: G35U G50C
The self-cleavage of the first is lower: 0.32 for the first, 0.79 for the second.

First: G35U G50A
Second: G35U G50U
The self-cleavage of the first is lower: 0.35 for the first, 0.92 for the second.

Compared with A36C A40C, A36C A40U is higher in self-cleavage: 0.05 for the first, 0.13 for the second.

Variant A36C A40G has a self-cleavage of 0.12.
